High-throughput results: PubChem BioAssay, Broad Institute
Hits are enriched below; roughly 1.9% of the tested compounds scored in any of these assays.
DENV2 CPE: protects cells from dengue virus 2 cytopathic effect. DENV2-infected cells, cytopathic effect rescue, plate reader. CPE inhibition, % at 9.99 µM. hit rate 1.7% among 350,000. AID 651640; in the data active = CPE inhibition above about 20%, passing the limit was not always enough; tested in BHK-21 cells
FN deposition inh: fibronectin deposition inhibition | AH1F fibroblasts, Alexa488-fibronectin deposition fluorescence, overnight | inhibition, % at 12.6 µM | hit rate 0.086% among 350,000 | AID 743247;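 active = mean inhibition across replicates of 30% or more, regardless of how many single replicates reach that level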
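Test system: AH1F fibroblast monolayer depositing Alexa488-labelled fibronectin into matrix. Input: 10000 cells per well. Technique: fluorescence, ex 485 nm, em 525 nm. Buffer or medium: DMEM plus 2% serum, read in PBS. Timing: 1 h cell adhesion before compound, then overnight fibronectin incubation. Compound: single dose, pinned. Read-out basis: inhibition from reduced deposited-fibronectin fluorescence.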
PGC1a acetyl inh: modulators of PGC1a acetylation | hit rate 0.17% among 350,000 | inhibition, % at 15.6 µM | U2OS PGC1a acetylation, AlphaScreen anti-acetyl-lysine; with virally co-expressed GCN5 acetyltransferase;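 active = every replicate shows inhibition of at least 40%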
F508del corr: CFTR F508del correction in bronchial cells; hit rate 0.36% among 350,000; AID 720511; activity (quench increase), % at 7.58 µM; CFBE cells, YFP halide quenching; stimulated with forskolin plus potentiator P3; % fluorescence drop versus neutral controls;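 active = mean added fluorescence quench of at least 8% versus neutral control, with both replicates also reaching 8%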;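 note: cells transiently co-express mutant CFTR-F508del with the halide-sensitive YFP; corrector assay measuring rescue of mutant channel to the surface after 24 h compound exposure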
Cneo AK release: Cryptococcus neoformans lysis via adenylate kinase release; lysis activity, % at 15 µM; hit rate 0.2% among 360,000; C. neoformans lysis, adenylate kinase release luminescence, 4 h; normalised: neutral wells 0, clomiphene wells 100;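 active = mean lysis activity across replicates of at least 80%, whatever share of replicates individually reach that level; inactive = mean lysis activity below 80%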
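Material – Cryptococcus neoformans yeast cells · Quantity – 5 × 10^6 yeast cells/mL · Buffer or medium – YPD medium · Compound – single dose · Timing – 4 h static compound exposure, 37 °C, read 1 h post-reagent · Signal – adenylate kinase release luminescence · Read-out basis – lysis from increased AK signal · Benchmarks – Clomiphene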
Xi reactivation: activators of X-chromosome reactivation in mouse fibroblasts. XiGFP mouse fibroblasts, % GFP-positive cells imaging, 3 d; cells co-treated with 5-aza-dC sensitizer; scaled so ellipticine positive control = 100%. activation, % at 7.58 µM. hit rate 0.055% among 360,000. AID 743238;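 active = mean normalized replicate activation at least 10% and every replicate at or above 10%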
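System: SV40-immortalized XiGFP fibroblast cells, line 68-5-11 / Incubation: 3-day compound exposure, then 15 min fixation at room temperature / Compound: single concentration per compound, delivered by pin transfer / Buffer or medium: DMEM plus 5-aza-dC sensitizer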
Large screens that a line does not name were inactive; ! = not active in a repeat.

CN1CCN(C(=O)C[C@H]2CC[C@H]3[C@@H](COC[C@H](O)CN3Cc3ccc4c(c3)OCO4)O2)CC1	DENV2 CPE 56
COc1ccc2c3c([nH]c2c1)[C@@H](CO)N(C)CC31CCN(C(=O)NC(C)C)CC1	DENV2 CPE inconclusive (no result: FN deposition inh, Cneo AK release)
C[C@@H]1CN([C@@H](C)CO)C(=O)c2cc(C3=CCCCC3)cnc2O[C@@H]1CN(C)C(=O)Cc1ccccc1	DENV2 CPE 46 (no result: FN deposition inh)
C[C@H]1CN([C@@H](C)CO)C(=O)Cc2cc(NC(=O)C3CC3)ccc2O[C@H]1CN(C)C(=O)Nc1cccc2ccccc12	none (no result: DENV2 CPE, FN deposition inh, Cneo AK release)
C[C@@H]1CN([C@@H](C)CO)C(=O)Cc2cc(N(C)C)ccc2O[C@@H]1CN(C)C(=O)Nc1ccccc1	none (no result: FN deposition inh)
CCCNC(=O)C[C@H]1CC[C@@H]2[C@@H](COc3ccc(NC(=O)NCCC)cc3C(=O)N2C)O1	none (no result: Cneo AK release)
O=C(CN1CCCC1)N/N=C/c1c(O)ccc2ccccc12	F508del corr 10.0
COc1ccc(NC(=O)N2CC[C@@H]3[C@@H](CO)N(C)c4ccc(Br)cc4[C@@H]32)cc1	DENV2 CPE 54
Cc1noc(C)c1NC(=O)Nc1ccc2c(c1)C(=O)N([C@@H](C)CO)C[C@@H](C)[C@@H](CN(C)S(C)(=O)=O)OCCCC[C@@H](C)O2	DENV2 CPE 102.1 (no result: FN deposition inh)
COc1ccc2c3c(n(C)c2c1)[C@H](CO)N(C(=O)c1cccnc1)CC31CN(S(C)(=O)=O)C1	none (no result: FN deposition inh, Cneo AK release)
C[C@@H]1CN([C@@H](C)CO)C(=O)c2cc(NS(=O)(=O)c3cn(C)cn3)ccc2O[C@@H]1CN(C)Cc1ccc(Cl)c(Cl)c1	none (no result: FN deposition inh)
CNC[C@@H]1Oc2ncc(-c3cccc(F)c3)cc2C(=O)N([C@@H](C)CO)C[C@@H]1C	DENV2 CPE 24.6
Cc1ccc(S(=O)(=O)N(C)C[C@@H]2Oc3c(NC(=O)C4CCCCC4)cccc3C(=O)N([C@H](C)CO)C[C@@H]2C)cc1	none (no result: FN deposition inh, PGC1a acetyl inh)
C[C@@H]1CN([C@@H](C)CO)C(=O)Cc2cc(NC(=O)C3CC3)ccc2O[C@@H]1CN(C)C(=O)Nc1ccccc1	DENV2 CPE inconclusive (no result: FN deposition inh)
Cc1cccc(/C=C/C(=O)c2ccc([N+](=O)[O-])o2)c1	FN deposition inh 65 (no result: PGC1a acetyl inh)
Cc1noc(C)c1NC(=O)N(C)C[C@H]1Oc2c(NC(=O)Nc3ccc4c(c3)OCO4)cccc2C(=O)N([C@H](C)CO)C[C@H]1C	DENV2 CPE 24 (no result: FN deposition inh)
C/C=C/c1ccc2c(c1)O[C@@H](CN(C)C(=O)C1CCC1)[C@@H](C)CN([C@H](C)CO)S2(=O)=O	none (no result: DENV2 CPE, FN deposition inh, Cneo AK release)
COCC(=O)N1CC2(C1)CN(C(=O)Nc1ccccc1F)[C@H](CO)c1c2c2ccc(OC)cc2n1C	none (no result: DENV2 CPE, FN deposition inh, PGC1a acetyl inh, F508del corr, Cneo AK release)
C[C@@H]1CCCCO[C@@H](CN(C)Cc2ccc3c(c2)OCO3)[C@H](C)CN([C@H](C)CO)C(=O)c2cc(NS(C)(=O)=O)ccc2O1	none (no result: DENV2 CPE, FN deposition inh, PGC1a acetyl inh, Cneo AK release)
CCCC#Cc1cnc2c(c1)C(=O)N([C@@H](C)CO)C[C@@H](C)[C@@H](CN(C)C(=O)NCCC)O2	none (no result: FN deposition inh)
CC(C)NC(=O)Nc1ccc2c(c1)C(=O)N([C@@H](C)CO)C[C@H](C)[C@H](CN(C)Cc1ccc(Cl)c(Cl)c1)O2	none (no result: DENV2 CPE)
C[C@@H]1CCCCO[C@@H](CN(C)S(=O)(=O)c2ccc(Cl)cc2)[C@H](C)CN([C@@H](C)CO)C(=O)c2cc(NC(=O)Nc3ccc(C(F)(F)F)cc3)ccc2O1	DENV2 CPE 35
CN(C(=O)c1ccccc1C(=O)OCC(=O)Nc1ccc(S(N)(=O)=O)cc1)c1ccccc1	F508del corr 8.2 (no result: FN deposition inh)
O=C(Nc1cccc(C(F)(F)F)c1)c1csc(COCCO)n1	DENV2 CPE 24
COc1ccc(NC(=O)c2cc(-c3ccco3)on2)c(OC)c1	none
Cc1cccc(S(=O)(=O)N2CC[C@@H]3[C@@H](CO)N(C)c4ccc(-c5ccc(C#N)cc5)cc4[C@@H]32)c1	DENV2 CPE 45
C[C@H](CO)N1C[C@H](C)[C@@H](CN(C)Cc2ccc3c(c2)OCO3)Oc2ccc(NC(=O)CCCCCC(=O)Nc3ccccc3N)cc2C1=O	DENV2 CPE 28 (no result: FN deposition inh, Cneo AK release)
C[C@H](CO)N1C[C@H](C)[C@@H](CN(C)S(=O)(=O)c2ccccc2)Oc2ccc(NC(=O)CCC(F)(F)F)cc2CC1=O	none (no result: FN deposition inh)
CO[C@H]1CN(C)C(=O)c2ccc(NC(=O)C3CCCC3)cc2OC[C@H](C)N(C)C[C@@H]1C	DENV2 CPE 52 (no result: PGC1a acetyl inh, Cneo AK release)
O=C(C[C@H]1CC[C@H](NC(=O)C2CCOCC2)[C@H](CO)O1)Nc1nccs1	none
COc1ccc2oc(C(=O)N3CCN(C(=O)c4ccco4)CC3)c(C)c2c1	F508del corr 14 (no result: FN deposition inh)
O=C(CN1CCOCC1)NCC[C@@H]1CC[C@H](NC(=O)c2ccc3c(c2)OCO3)[C@@H](CO)O1	DENV2 CPE 22.0
O=C(Nc1cccc(Cl)c1)c1csc(COCCO)n1	none (no result: PGC1a acetyl inh)
O=C1C=CC(O)C2(CO)OC12 (stereo not drawn)	DENV2 CPE 25 (no result: PGC1a acetyl inh)
C[C@H](CO)N1C[C@H](C)[C@@H](CN(C)Cc2ccncc2)Oc2c(NS(=O)(=O)c3cccs3)cccc2C1=O	DENV2 CPE 34!
CCC(=O)N1CC2(C1)[C@H](c1ccc(C3=CCCC3)cc1)[C@H](CO)N2C(=O)COC	none (no result: PGC1a acetyl inh, Cneo AK release)
COc1ccc([C@H]2CC(=O)C=C(c3ccc(OC)cc3OC)C2)cc1	F508del corr 11 (no result: PGC1a acetyl inh)
O=c1oc(-c2ccccc2)nc2ccsc12	none (no result: DENV2 CPE, FN deposition inh, F508del corr, Xi reactivation)
COc1ccc(S(=O)(=O)N[C@H]2CC[C@@H](CCn3cc(-c4cccc(F)c4)nn3)O[C@H]2CO)cc1	none (no result: FN deposition inh)
CCOc1ccc2nc(NCCNC(=O)Nc3ccccc3)c(C#N)cc2c1	PGC1a acetyl inh 64 (no result: DENV2 CPE, F508del corr, Xi reactivation)
CCN1CCN(c2ncnc3c2cnn3-c2ccccc2)CC1	none
COc1ccc(C(=O)OCC(=O)N2C(C)CCCC2C)cc1S(=O)(=O)N1CCOCC1 (stereo not drawn)	F508del corr 11.0
